# In PMC9979266 (Acta Pharmaceutica Sinica. B, 2022):
# What was measured:
# NIH3T3 cells = assay: MTT cell cytotoxicity assay, NIH3T3; format: cell-based, murine; details: 10–160 μmol/L, 24 h, n = 3
# [1] = tested on: TGF-β1-induced A549 cells; assay: Marker expression; format: cell-based, human; details: n = 3; for miR-23b-5p expression after inhibitor treatment: 10 μmol/L pretreatment, qPCR
# Method in brief: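 A549 in RPMI 1640 + 10% FBS, plated 24 h, serum-starved overnight. Three pathway inhibitors at 10 μmol/L added 30 min before TGF-β1 (5 ng/mL) plus test peptide. Harvest: RNA/protein at 48 h, phosphoproteins at 1 h. Western: 30 μg protein, 10% SDS-PAGE, ECL, GAPDH-normalised. qPCR: 2−ΔΔCt with GAPDH (mRNA) or U6 (miRNA) reference. At least three independent replicates, mean ± SD.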
Compound,Cytotoxicity against NIH3T3 cells (NIH3T3 cells),miR-23b-5p expression after inhibitor treatment [1],"AQP5 expression after inhibitor pretreatment ([1]; 10 μmol/L, 30 min pretreatment, Western blot)"
DHAAPQIR-NH2 [DR3d4dA],no toxicity,,
DHNAPQIR-NH2 [DR4dA],no toxicity,,
C[S+]([O-])c1ccc(-c2nc(-c3ccncc3)c(-c3ccc(F)cc3)[nH]2)cc1 (stereo not drawn) [SB203580],,reduced,
DHANPQIR-NH2 [DR3dA],no toxicity,,
COc1cccc(-c2cc(=O)c3ccccc3o2)c1N [PD98059],,reduced,elevated
